Data reported in ChEMBL document CHEMBL1138900, “2,5-diketopiperazines as potent, selective, and orally bioavailable oxytocin antagonists. 3. Synthesis, pharmacokinetics, and in vivo potency” (J Med Chem, 2006).
In brackets after ≈: the same amount, converted by molar mass.

Legend:
[1] = Clearance in dog; format: ADME, organism-based, Canis lupus familiaris; settings: in vivo
Summary of the method: (§1)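 Dog pharmacokinetics, n = 3; dosed at 0.6 mg/kg in 5% DMSO/95% PEG400. AUC reported as ng·h mL⁻¹ and clearance as mL min⁻¹ kg⁻¹.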

[2] = Clearance in rat; format: ADME, organism-based; settings: in vivo
Summary of the method: (§2)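 Rat pharmacokinetics, n = 4; dosed at 5 mg/kg in 5% DMSO/95% PEG400. AUC in ng·h mL⁻¹, clearance in mL min⁻¹ kg⁻¹, half-life in h.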

[3] = AUC in rat; format: ADME, organism-based; set-up: concentration or dose not given beside the values; settings: plasma; summary of the method: as §2
[4] = Oral bioavailability in rat; format: ADME, organism-based; settings: in vivo
[5] = Lipophilicity, log D by CHI method; format: physicochemical; settings: read-out: Log D
Summary of the method: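 Lipophilicity determined by an HPLC-based method.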

[6] = biological target: T1, Oxytocin receptor (Homo sapiens, UniProt P30559); test: Displacement of [3H]oxytocin from human OTR
T1 sequence (P30559 whole entry): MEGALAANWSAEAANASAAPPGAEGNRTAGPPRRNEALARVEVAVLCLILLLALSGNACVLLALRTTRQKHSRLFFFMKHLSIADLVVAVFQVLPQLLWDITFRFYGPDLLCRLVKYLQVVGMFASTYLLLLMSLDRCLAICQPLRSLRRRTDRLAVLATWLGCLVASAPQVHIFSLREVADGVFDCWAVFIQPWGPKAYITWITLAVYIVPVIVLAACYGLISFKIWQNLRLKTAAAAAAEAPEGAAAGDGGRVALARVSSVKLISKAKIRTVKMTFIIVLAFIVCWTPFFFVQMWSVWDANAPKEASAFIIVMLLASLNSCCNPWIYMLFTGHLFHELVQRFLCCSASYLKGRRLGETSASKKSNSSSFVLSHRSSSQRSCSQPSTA

[7] = Solubility of the compound; format: physicochemical
Summary of the method: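 Aqueous solubility (mg mL⁻¹) measured by precipitation followed by HPLC.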

[8] = tested on: Canis familiaris; test: (§3) Oral bioavailability in dog; format: ADME, organism-based, Canis lupus familiaris; settings: in vivo
[9] = AUC in dog; format: ADME, organism-based, Canis lupus familiaris; set-up: concentration or dose not given beside the values; settings: plasma; summary of the method: as §1
[10] = biological target: T2, Vasopressin V1b receptor (Homo sapiens, UniProt P47901); test: Displacement of vasopressin from human V1bR
T2 sequence (P47901 whole entry): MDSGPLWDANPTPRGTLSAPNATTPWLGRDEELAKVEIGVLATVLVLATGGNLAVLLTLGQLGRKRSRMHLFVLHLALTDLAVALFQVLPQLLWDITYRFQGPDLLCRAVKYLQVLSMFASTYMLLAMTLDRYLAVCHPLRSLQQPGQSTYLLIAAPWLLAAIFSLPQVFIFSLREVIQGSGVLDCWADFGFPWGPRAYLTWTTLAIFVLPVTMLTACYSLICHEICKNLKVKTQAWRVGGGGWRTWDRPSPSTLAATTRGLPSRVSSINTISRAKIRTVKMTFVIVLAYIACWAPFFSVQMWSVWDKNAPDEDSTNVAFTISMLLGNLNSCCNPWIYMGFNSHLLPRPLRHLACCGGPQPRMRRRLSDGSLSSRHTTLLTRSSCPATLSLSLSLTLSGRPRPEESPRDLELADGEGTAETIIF

[11] = tested on: Rattus norvegicus; test: Reduction in oxytocin-induced uterine contraction in iv dosed anaesthetized rat; format: functional, organism-based
Summary of the method: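 Anaesthetized rats; uterine contractions elicited by iv oxytocin at a standard dose of 0.3 ug/kg. Test compound then given iv in rising doses (0.1, 0.3, 1 mg/kg) and the fall in contractility recorded. Plasma IC50 taken as the plasma concentration giving 50% inhibition of the response to the standard oxytocin dose.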

[12] = biological target: T3, Cytochrome P450 3A4 (Homo sapiens, UniProt P08684); test: Inhibition of CYP450 3A4 transfected in human microsome using DEF fluorogenic substrate; format: ADME, microsomes
Summary of the method: (§4)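 Recombinant human CYP isozymes, with reaction progress followed by fluorogenic substrates; DEF and 7-benzyloxyquinoline used as CYP3A4 substrates. Compounds dissolved at 1.65 mM in DMSO/methanol and serially diluted to give IC50 (μM). A positive control run for each isozyme.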

[13] = biological target: T4, Oxytocin receptor (Rattus norvegicus, UniProt P70536); test: Displacement of [3H]oxytocin from rat OTR
T4 sequence (P70536 whole entry): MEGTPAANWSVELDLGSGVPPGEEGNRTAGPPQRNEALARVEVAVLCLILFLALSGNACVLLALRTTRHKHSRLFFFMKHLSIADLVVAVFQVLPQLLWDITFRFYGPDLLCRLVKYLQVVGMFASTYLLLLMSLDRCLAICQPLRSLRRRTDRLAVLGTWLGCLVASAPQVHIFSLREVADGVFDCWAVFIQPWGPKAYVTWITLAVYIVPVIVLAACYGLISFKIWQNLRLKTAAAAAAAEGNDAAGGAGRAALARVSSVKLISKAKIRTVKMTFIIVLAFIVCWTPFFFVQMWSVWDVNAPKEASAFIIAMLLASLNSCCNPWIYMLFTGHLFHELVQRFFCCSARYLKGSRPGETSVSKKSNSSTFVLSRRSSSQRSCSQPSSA

[14] = Volume of distribution in dog; format: ADME, organism-based, Canis lupus familiaris; settings: in vivo, read-out: Vdss
[15] = Half life in dog; format: ADME, organism-based, Canis lupus familiaris; settings: in vivo
[16] = biological target: Cytochrome P450 2C9 (Homo sapiens, UniProt P11712); test: Inhibition of CYP450 2C9 transfected in human microsome; format: ADME; summary of the method: as §4
[17] = biological target: Cytochrome P450 2C19 (Homo sapiens, UniProt P33261); test: Inhibition of CYP450 2C19 transfected in human microsome; format: ADME; summary of the method: as §4
[18] = biological target: T5, Cytochrome P450 1A2 (Homo sapiens, UniProt P05177); test: Inhibition of CYP450 1A2 transfected in human microsome; format: ADME; summary of the method: as §4
T5 sequence (P05177 whole entry): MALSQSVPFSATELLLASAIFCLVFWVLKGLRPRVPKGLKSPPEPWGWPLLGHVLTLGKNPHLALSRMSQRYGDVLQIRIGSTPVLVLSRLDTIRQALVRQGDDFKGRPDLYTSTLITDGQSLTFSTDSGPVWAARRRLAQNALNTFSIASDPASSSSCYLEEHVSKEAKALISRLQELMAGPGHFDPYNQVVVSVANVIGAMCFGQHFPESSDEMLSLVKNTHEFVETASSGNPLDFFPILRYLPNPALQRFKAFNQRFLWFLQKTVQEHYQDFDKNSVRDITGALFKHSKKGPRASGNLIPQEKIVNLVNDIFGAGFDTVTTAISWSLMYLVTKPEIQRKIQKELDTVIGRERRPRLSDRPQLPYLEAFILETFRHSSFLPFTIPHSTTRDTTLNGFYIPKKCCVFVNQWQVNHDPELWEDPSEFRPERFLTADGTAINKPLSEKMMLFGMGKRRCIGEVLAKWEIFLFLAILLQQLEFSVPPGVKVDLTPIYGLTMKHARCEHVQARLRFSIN

[19] = biological target: Vasopressin V1a receptor (Homo sapiens, UniProt P37288); test: Displacement of vasopressin from human V1aR
[20] = Half life in rat; format: ADME, organism-based; settings: in vivo; summary of the method: as §2
[21] = biological target: Cytochrome P450 2D6 (Homo sapiens, UniProt P10635); test: Inhibition of CYP450 2D6 transfected in human microsome using DEF fluorogenic substrate; format: ADME, microsomes; summary of the method: as §4
[22] = biological target: T1, Oxytocin receptor; test: Antagonist activity against human OTR expressed in CHO cells measured as calcium influx by FLIPR assay; format: functional, cell-based
[23] = biological target: Vasopressin V2 receptor (Homo sapiens, UniProt P30518); test: Displacement of vasopressin from human V2R
[24] = biological target: T3, Cytochrome P450 3A4; test: Inhibition of CYP450 3A4 transfected in human microsome using PPR fluorogenic substrate; format: ADME, microsomes
[25] = as §3; format: ADME, organism-based, Canis lupus familiaris; settings: in vivo
[26] = Volume of distribution in rat; format: ADME, organism-based; settings: in vivo, read-out: Vdss
[27] = biological target: T1, Oxytocin receptor; test: […] activity at human OTR expressed in CHO cells assessed as inhibition of oxytocin-induced calcium mobilization by FLIPR assay; format: functional, cell-based

T3 sequence (P08684 whole entry): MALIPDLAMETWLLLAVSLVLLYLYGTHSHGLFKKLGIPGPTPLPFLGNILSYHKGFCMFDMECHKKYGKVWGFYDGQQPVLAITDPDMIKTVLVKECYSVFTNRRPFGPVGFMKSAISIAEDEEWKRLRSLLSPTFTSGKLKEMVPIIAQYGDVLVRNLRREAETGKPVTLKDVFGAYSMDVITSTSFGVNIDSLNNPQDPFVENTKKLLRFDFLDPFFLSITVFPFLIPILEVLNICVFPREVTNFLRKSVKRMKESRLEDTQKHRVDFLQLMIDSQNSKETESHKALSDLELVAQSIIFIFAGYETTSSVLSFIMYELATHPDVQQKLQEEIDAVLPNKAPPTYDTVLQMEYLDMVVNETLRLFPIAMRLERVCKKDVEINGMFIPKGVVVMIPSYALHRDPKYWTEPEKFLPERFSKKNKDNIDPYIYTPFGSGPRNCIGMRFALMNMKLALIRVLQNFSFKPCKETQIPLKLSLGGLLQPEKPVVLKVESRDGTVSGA
Sequence of Cytochrome P450 2C19 (P33261 whole entry): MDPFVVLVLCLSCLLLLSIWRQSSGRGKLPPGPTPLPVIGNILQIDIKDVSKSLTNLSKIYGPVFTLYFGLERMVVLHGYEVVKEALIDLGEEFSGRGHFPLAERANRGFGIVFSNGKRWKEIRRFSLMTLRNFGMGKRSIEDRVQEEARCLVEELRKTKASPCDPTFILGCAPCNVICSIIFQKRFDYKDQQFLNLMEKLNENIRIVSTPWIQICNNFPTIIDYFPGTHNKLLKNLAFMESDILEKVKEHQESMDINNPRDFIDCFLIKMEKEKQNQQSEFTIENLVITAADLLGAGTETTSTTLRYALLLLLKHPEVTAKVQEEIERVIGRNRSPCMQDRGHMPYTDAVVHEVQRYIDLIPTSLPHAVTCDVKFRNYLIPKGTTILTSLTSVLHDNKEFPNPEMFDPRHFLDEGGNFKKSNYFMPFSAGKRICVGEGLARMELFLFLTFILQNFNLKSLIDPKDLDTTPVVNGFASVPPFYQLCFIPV
Sequence of Cytochrome P450 2C9 (P11712 whole entry): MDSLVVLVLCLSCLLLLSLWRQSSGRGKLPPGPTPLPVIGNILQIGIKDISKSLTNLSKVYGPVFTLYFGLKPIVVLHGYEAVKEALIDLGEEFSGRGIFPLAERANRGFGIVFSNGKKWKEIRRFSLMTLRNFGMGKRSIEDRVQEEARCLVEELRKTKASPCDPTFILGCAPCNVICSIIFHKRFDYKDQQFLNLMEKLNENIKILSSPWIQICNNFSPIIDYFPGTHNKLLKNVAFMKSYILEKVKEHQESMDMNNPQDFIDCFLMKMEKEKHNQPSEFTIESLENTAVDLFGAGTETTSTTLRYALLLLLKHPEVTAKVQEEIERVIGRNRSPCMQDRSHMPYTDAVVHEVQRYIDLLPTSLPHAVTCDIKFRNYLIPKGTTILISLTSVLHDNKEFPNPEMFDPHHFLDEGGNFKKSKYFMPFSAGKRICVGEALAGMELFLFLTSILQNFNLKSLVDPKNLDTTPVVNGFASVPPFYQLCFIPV
Sequence of Vasopressin V1a receptor (P37288 whole entry): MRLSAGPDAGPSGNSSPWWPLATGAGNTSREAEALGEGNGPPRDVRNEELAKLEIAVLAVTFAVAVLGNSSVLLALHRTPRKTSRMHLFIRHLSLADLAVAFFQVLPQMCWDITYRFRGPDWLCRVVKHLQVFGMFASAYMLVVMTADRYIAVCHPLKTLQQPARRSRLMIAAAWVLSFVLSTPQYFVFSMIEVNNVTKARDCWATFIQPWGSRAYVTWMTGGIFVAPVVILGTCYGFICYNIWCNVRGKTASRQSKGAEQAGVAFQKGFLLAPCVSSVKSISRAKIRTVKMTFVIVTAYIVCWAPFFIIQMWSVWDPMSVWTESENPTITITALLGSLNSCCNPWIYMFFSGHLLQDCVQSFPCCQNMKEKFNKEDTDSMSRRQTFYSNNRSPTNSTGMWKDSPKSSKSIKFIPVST
Sequence of Cytochrome P450 2D6 (P10635 whole entry): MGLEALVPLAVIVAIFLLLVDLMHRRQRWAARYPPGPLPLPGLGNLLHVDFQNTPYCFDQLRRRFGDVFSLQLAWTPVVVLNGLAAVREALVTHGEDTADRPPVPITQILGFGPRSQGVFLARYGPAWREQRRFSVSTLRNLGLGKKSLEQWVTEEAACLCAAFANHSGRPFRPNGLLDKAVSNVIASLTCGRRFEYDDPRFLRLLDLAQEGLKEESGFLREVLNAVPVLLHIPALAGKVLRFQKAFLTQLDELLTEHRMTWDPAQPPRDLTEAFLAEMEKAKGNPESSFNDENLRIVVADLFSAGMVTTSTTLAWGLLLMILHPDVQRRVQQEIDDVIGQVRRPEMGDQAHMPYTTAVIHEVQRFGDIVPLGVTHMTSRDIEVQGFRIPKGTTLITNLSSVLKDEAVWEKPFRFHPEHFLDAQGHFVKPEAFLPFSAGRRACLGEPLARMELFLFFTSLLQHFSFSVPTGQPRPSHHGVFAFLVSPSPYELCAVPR
Sequence of Vasopressin V2 receptor (P30518 whole entry): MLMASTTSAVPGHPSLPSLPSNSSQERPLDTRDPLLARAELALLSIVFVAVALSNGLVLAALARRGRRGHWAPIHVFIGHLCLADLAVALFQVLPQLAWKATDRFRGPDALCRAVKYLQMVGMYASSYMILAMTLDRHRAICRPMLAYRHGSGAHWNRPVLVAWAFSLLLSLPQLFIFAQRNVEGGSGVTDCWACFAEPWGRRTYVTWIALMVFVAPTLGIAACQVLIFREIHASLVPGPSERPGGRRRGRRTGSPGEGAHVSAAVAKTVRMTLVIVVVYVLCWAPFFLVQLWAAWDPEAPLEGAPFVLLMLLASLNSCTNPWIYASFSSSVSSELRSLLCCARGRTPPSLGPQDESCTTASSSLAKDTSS

clearance [1] | clearance [2] | bioavailability [4] | chromatographic logD [5] | Ki [6] | solubility [7] | AUC [9] | Ki [10] | IC50 [12] | Ki [13] | Vd [14] | half-life [15] | IC50 [16] | IC50 [17] | IC50 [18] | Ki [19] | half-life [20] | IC50 [21] | Ki [22] | Compound | Activity [11] | further results
11 mL/min/kg | 36 mL/min/kg | 46% | 3.4 | 0.00126 µM | 8 µg/mL (≈ 16.1 µM) | 174 ng·h/mL |  |  |  |  |  |  |  |  |  |  |  |  | CC(C)C[C@@H]1C(=O)N[C@H](C2Cc3ccccc3C2)C(=O)N1[C@@H](C(=O)NC(C)C)c1ccc(F)cc1F |  | AUC [3]: 2880 ng·h/mL; F [8]: 13%
6 mL/min/kg | 9 mL/min/kg | 68% |  | 0.001 µM |  |  | > 6.31 µM | 2.5 µM | 0.0631 µM | 0.9 L/kg | 2.4 h | 3.5 µM | > 100 µM | 73 µM | > 6.31 µM | 2 h | 62 µM | 0.00398 µM | CC(C)C[C@@H]1C(=O)N[C@H](C2Cc3ccccc3C2)C(=O)N1[C@@H](C(=O)NC(C)C)c1ccc2occc2c1 | 5.4 mg/kg | Ki [23]: 5.01 µM; IC50 [24]: 4.3 µM; bioavailability [25]: 95%; Vd [26]: 1.4 L/kg
7 mL/min/kg | 15 mL/min/kg | 53% | 3.3 | 0.000631 µM | 83 µg/mL (≈ 172 µM) | 770 ng·h/mL | > 6.31 µM | 89 µM | 0.01 µM | 1.1 L/kg | 2.1 h | 49 µM | > 100 µM | 64 µM | > 6.31 µM | 1.1 h | > 100 µM | 0.00158 µM | CC(C)C[C@@H]1C(=O)N[C@H](C2Cc3ccccc3C2)C(=O)N1[C@@H](C(=O)N(C)C)c1ccc(F)cc1F | 0.22 mg/kg | IC50 ([11]; Rattus norvegicus): 0.227 µM; IC50 [27]: 0.0037 µM; Ki [23]: 0.316 µM; IC50 [24]: 62 µM; bioavailability [25]: 51%; Vd [26]: 1.2 L/kg
